# In the library only some 5.9% were active in any assay of this set; here they are far more common.
# PTK2B oligo ant: antagonists of Pyk2 self-association, primary screen, Q293 cells, FERM NanoBiT luminescence, HTS. stronger effect = lower value. 0.83% of 99,000 active. z-score (the deposit names both 25 µM and 10 µM). Protein-tyrosine kinase 2-beta (Homo sapiens), Q14289;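 active means Z-score of -3 or lower, scaled per plate to the spread of control and sample wells; inactive means z-score above -3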;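 further: negative z-score means lost luminescence so less FERM oligomerization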
# Measles CPE: compounds protecting cells from measles virus cytopathic effect, primary screen, measles RdRp inhibitor project, single point, MLSMR library, absorbance. 1.5% of 140,000 active. protection (pct of control), % at 4 µM. Measles virus-infected cells, CPE protection; in the data active means protection mostly above about 24%, no sharp cut-off; inactive means mostly below about 26%
# Phagocyt inh: inhibitors of macrophage phagocytosis, primary screen, imaging, J774A.1 cells, IgG beads | J774A.1 macrophage IgG-bead phagocytosis | inhibition, % at 5 µM | 0.07% of 110,000 active | AID 1029, 2008;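 active means inhibition above the mean of the plate negative controls plus 5 SD, cut at about 13% in these data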;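 further: phagocytic index as fraction of beads internalized from green versus red external bead signal; plate controls were DMSO negative control for no effect and cytochalasin-D positive control for full effect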
# DAT uptake mod: changed hDAT dopamine uptake under cocaine IC80, either direction, primary screen, cocaine antagonist project, cell-based, LLC-PK1 hDAT, [14C]-dopamine uptake, MLSMR; Sodium-dependent dopamine transporter (Homo sapiens), Q01959; LLC-PK1 hDAT cells, [14C]-dopamine uptake with cocaine IC80; actives deviate in either direction; B-score at 10 µM; 1.3% of 110,000 active;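 active means Z score or B-score, a plate-position-corrected score, falls beyond the plate's 99.7% confidence bounds, in either direction; inactive means both scores lie inside the 99.7% bounds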;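 further: scored against the spread of the other compound wells on the same plate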
# Rev-RRE block: HIV-1 Rev-RRE binding inhibitors, primary screen, biochemical, FRET, protein-RNA interaction. P05866. Rev peptide-RRE RNA binding. inhibition, % at 8 µM. 0.79% of 97,000 active. AID 704, 2007;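 active means inhibition above the screen-wide mean plus 3 SD, cut at about 35% in these data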;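 further: 0% = median DMSO wells and 100% = median Neomycin B control wells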
# Target sequence (P05866 whole entry, looked up): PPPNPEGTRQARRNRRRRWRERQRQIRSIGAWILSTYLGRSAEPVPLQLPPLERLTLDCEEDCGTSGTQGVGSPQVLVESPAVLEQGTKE
#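 Test system: labelled RRE RNA duplex and labelled Rev peptide. Times: 5 min compound–RNA preincubation, then 15 min with peptide, 25 °C. Doses: single-dose 8 µM. Measured by: FRET, excitation 480 nm, emission 540 nm donor and 671 nm acceptor. Measure: % inhibition of FRET ratio versus controls.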
# Cav3 T inh: Cav3.2 calcium influx blockers – cell-based, Fluo-4 calcium fluorescence, FDSS, MLSMR library, primary screen | Cav3.2-expressing cells; stronger effect = lower value | Voltage-dependent T-type calcium channel subunit alpha-1H (Homo sapiens), O95180 | B-score at 10 µM | 4% of 100,000 active;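 active means single-dose well whose peak fluorescence ratio is a statistical outlier from its plate by either plate-standardised score or position-corrected B-score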
# * marks the source's active call; other numbers are inactive results; nt = no result shown; [ ] = remark or other dose.
SMILES,PTK2B oligo ant,Measles CPE,Phagocyt inh,DAT uptake mod,Rev-RRE block,Cav3 T inh
C[C@H]1COc2c(C3(N)CC3)c(F)cc3c(=O)c(C(=O)O)cn1c23,nt,nt,nt,0.0074,nt,0.55
CCOC(=O)CSc1nnc(-c2ccco2)n1-c1ccc(C)cc1,0.51,38*,-1,0.016,2,-0.16
O=C(c1cn[nH]c1)c1cc(F)ccc1O,-0.08,42*,0,-0.17,6,0.3
COc1ccc(/C=N/NC(=O)c2nn(-c3ccc(Cl)cc3)c(=O)c3c(N)scc23)cc1,-1.3,12,-1,-0.27,-9,nt
Cc1ccc(N(C(=O)Cn2nnc3ccccc32)C(C(=O)NCc2ccco2)c2ccc(C)o2)cc1 (configuration not stated),-0.71,18,0,-0.2,nt,-4.3*
Cc1ccc2[nH]c(=O)c(C(c3nnnn3C3CCCC3)N(Cc3cccnc3)Cc3ccco3)cc2c1 (configuration not stated),1.1,18,0,-0.31,0,-2.1
COc1ccc(N2C(=O)CCC(C(=O)O)C2c2ccc(OC)c(OC)c2)cc1 (configuration not stated),-0.16,5,-1,-1.4,5,-0.28
CCC1=C(OC(=O)N(CC)CC)N2C(=O)OC(=NCCc3c[nH]c4ccccc34)[C@]2(C)[C@H]2C1=CC[C@H]1C(=O)N(C)C(=O)[C@H]12,nt,nt,nt,0.64,nt,-0.014
N#C/C(=C\N1CCOCC1)c1ccccc1,-0.35,2,1,-0.95,2,1.8
COCc1cc(C)nc(OCC(=O)N/N=C/c2cccc(OC)c2)c1C#N,-0.08,nt,-2,0.32,5,0.9
Cc1c(CNC2CCCC2)c(C(=O)O)c(C)n1Cc1ccccc1,nt,5,-9,nt,nt,nt
O=C(Nc1cccc(NC(=O)c2ccccc2[N+](=O)[O-])n1)c1ccccc1[N+](=O)[O-],0.36,6,nt,-0.045,7,0.71
Cc1ccc(-c2c3c(=O)n(C)c(=O)n(C)c3c3nnc4ccccc4n23)cc1,nt,nt,nt,nt,23,nt
CC(C)(C)NC(=O)c1cccc(NC(=O)CSc2ccccc2)c1,0.2,6,nt,0.85,0,-0.31
Fc1ccc(-n2nnc(-c3nccs3)n2)cc1,nt,nt,nt,0.74,nt,0.33
CCOC(=O)c1c(NS(=O)(=O)c2ccc(Br)cc2)sc2c1CCC2,-0.24,9,nt,0.47,17,-8.5*
CCCCN1C(=O)C(O)(CC(=O)c2c(C)n[nH]c2C)c2cc(Br)ccc21 (configuration not stated),1.5,73*,1,-1.7,1,0.37
O=C(COc1ccccc1)NC1=NCCS1,-0.36,78*,2,-0.73,4,0.88
CCCC(CCC)=NNC(=O)CN(Cc1ccccc1)S(=O)(=O)c1ccccc1,nt,33,-8,nt,nt,nt
CC(C)C[C@H](NC(=O)OC(C)(C)C)c1nnc(SCc2ccccc2)o1,-0.88,7,0,0.35,5,-4.8*
COc1ccc(N2CCN(C(=S)Nc3cc(C)cc(C)c3)CC2)cc1,2,7,nt,-0.9,-1,0.39
CCCCNc1c(NC(C)=O)c(=O)oc2ccccc12,nt,6,-9,nt,nt,nt
CCCn1nc2cc(C(=O)NCc3ccc(OC)cc3)ccc2c1OCC,nt,20,nt,2.3*,7,0.27
O=C(NC(NC(=S)Nc1ccccc1C(=O)O)C(Cl)(Cl)Cl)c1cccc([N+](=O)[O-])c1 (configuration not stated),-0.34,16,nt,-7.4*,-4,-1.1
CCOC(=O)c1c(CN2CCC(C)CC2)oc2ccc(OC)cc12,-0.91,21,1,1.8,14,-4.2*
SMILES,PTK2B oligo ant,Measles CPE,Phagocyt inh,DAT uptake mod,Rev-RRE block,Cav3 T inh
O=C(O)C1Nc2ccc(C(F)(F)F)cc2C2OCCC12 (configuration not stated),nt,nt,nt,-0.31,nt,0.068
O=C(Nc1ccc(Cl)cc1)[C@@H]1[C@@H]2C(=O)N(c3ccc4ccccc4c3)C(=O)[C@@H]2[C@H]2C=CC=NN21,0.37,2,-2,-0.0021,7,-8.6*
N#C/C(=C\c1ccc(N2CCOCC2)o1)c1ccccc1,-0.5,12,1,-0.98,78*,-2.6
C/C=C1\C(OC2OC(CO)C(O)C(O)C2O)OC=C(C(=O)OC)C1CC(=O)OCC1C(C)C(OC(=O)CC2C(C(=O)OC)=COC(OC3OC(CO)C(O)C(O)C3O)/C2=C\C)CC1C(CO)CO (configuration not stated),nt,nt,nt,0.65,nt,-0.54
CC(C)(C)C(=O)c1sc2nc(-c3cccs3)cc(C(F)(F)F)c2c1N,1.1,14,1,-0.94,79*[fluorescence artefact?],-8.3*
CC1CCN(c2cc(C#N)c(C#N)cc2[N+](=O)[O-])CC1,-0.37,4,0,-0.59,4,-0.026
CCOC(=O)/C(C#N)=C/c1ccc(-c2ccsc2C(=O)OC)o1,0.99,8,nt,0.35,21,-7*
CCOC(=O)c1cn(-c2ccccc2)nc1-c1cccnc1,-2,8,nt,0.85,nt,-0.18
CN(C)c1ccc(C=Nc2cnn(C)c2C(N)=O)cc1,0.55,4,-1,1.8*,5,0.44
CCOC(=O)c1c(NC(=O)OC)sc2c1CCC2,0.19,5,0,0.83,17,-0.6
CCn1cc(CNC(=O)c2c(-c3c(Cl)cccc3Cl)noc2C)c(C)n1,nt,3,-5,nt,nt,nt
CCc1ccc(NC(=O)Cc2cn(C)c3ccccc23)cc1,-2,6,0,0.74,3,-4.8*
CC(C)(C)n1nc2c(c1NC(=O)COc1ccc(Cl)cc1)CSC2,0.52,4,-1,-0.0022,-3,-4.4*
CC(C)NC(=O)Cn1c(SCC(=O)N2CCc3ccccc3C2)nc2ccccc21,0.36,3,-1,0.26,nt,1.5
Cc1ccc(C(C)NC(=O)C2CCCO2)cc1C (configuration not stated),-0.13,3,1,-1.1,2,-5.4*
COC(=O)C1=C[C@@H](C(=O)OC)[C@@H]2C3=C(C(=O)C2(C)C)[C@H](C)n2c(=O)n(-c4ccccc4)c(=O)n2[C@@H]3C1,nt,nt,nt,-0.46,nt,0.42
O=C(CSc1cccs1)Nc1cccc2ccccc12,nt,22,-9,nt,nt,nt
CCN(CC)C(=O)C1CCCN(c2ccc([N+](=O)[O-])cc2/C=N/NC(=O)c2cccc(Br)c2)C1 (configuration not stated),-0.39,11,-2,0.59,3,-7.2*
CNc1cc(CSC)nc(SCc2ccc(Cl)cc2Cl)n1,-1.6,26*,0,0.4,14,-0.54
CCOC(=O)c1ccc(NS(=O)(=O)N2CCCCCC2)cc1,-3.1*,4,1,-0.23,10,-3.6

# Bioassay records: PubChem, several laboratories
